Results from ChEMBL document CHEMBL3826940, “Amphipathicity Determines Different Cytotoxic Mechanisms of Lysine- or Arginine-Rich Cationic Hydrophobic Peptides in Cancer Cells” (J Med Chem, 2016).
Activity calls are given as the source filed them. The calls are words filed in the database; no cut-off is given here.

Tests used:
[1] = system: A549; assay: Selectivity index, ratio of IC50 for HLF to IC50 for human A549 cells
[2] = system: HUVEC; assay: Induction of reactive oxygen species generation in HUVEC at 5 uM after 30 mins by DCFH-DA staining-based fluorescence assay; type: cell-based; conditions: human, 0.5 h
Procedure, shortened: (§1)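 Cells in 96-well plates were loaded with DCFH-DA for 20 min at 37 °C, then treated with or without 5 μM peptide for 30 min. After a PBS wash, DCF fluorescence was read at 485/535 nm and expressed as fold change versus untreated cells.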

[3] = system: MCF7; assay: Selectivity index, ratio of IC50 for human 293T cells to IC50 for human MCF7 cells; type: functional
[4] = system: A549; assay: Induction of reactive oxygen species generation in human A549 cells at 5 uM after 30 mins by DCFH-DA staining-based fluorescence assay; type: functional, cell-based; procedure, shortened: as §1
[5] = system: HeLa; assay: Cytotoxicity against human HeLa cells assessed as lethality at 5 uM after 30 mins by MTT assay; type: functional
Procedure, shortened: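 HeLa cells were grown in DMEM with 10% FBS and seeded at 1 × 10^4 cells/well, then grown 24 h. Medium was replaced with fresh medium containing 5 μM peptide for 30 min. MTT was added for 4 h and formazan was dissolved in DMSO (10 min, 37 °C). Lethality was read as absorbance at 490 nm.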

[6] = Cytotoxicity against HLF assessed as cell viability after 24 hrs by MTT assay; set-up: species or system Homo sapiens; conditions: Homo sapiens, HLF
Procedure, shortened: (§2)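 MTT viability assay. Cells were seeded at 1 × 10^4 cells/well in complete medium and grown 24 h. Medium was replaced with fresh medium containing peptide over a concentration series and incubated 24 h. MTT (5 mg/mL) was added for 4 h, formazan was dissolved in DMSO, and A490 was read. IC50 was derived from mean ± SD of three independent experiments.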

[7] = system: HeLa; assay: Induction of apoptosis in human HeLa cells assessed as caspase-3 activation at 5 uM after 5 mins by caspase-glo assay; type: functional, cell-based
Procedure, shortened: (§3)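 Cells in 96-well plates were exposed to 5 μM peptide for 5, 10, 15 or 30 min, or 1, 2, 3 or 4 h. Caspase-Glo 3/7 reagent was added, the plate shaken 30 s and incubated 2 h at room temperature, and luminescence was read.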

[8] = Induction of reactive oxygen species generation in human 293T cells at 5 uM after 30 mins by DCFH-DA staining-based fluorescence assay; type: cell-based; conditions: hek-293t, 0.5 h; procedure, shortened: as §1
[9] = Induction of reactive oxygen species generation in HLF at 5 uM after 30 mins by DCFH-DA staining-based fluorescence assay; conditions: human, 0.5 h; procedure, shortened: as §1
[10] = system: MCF7; assay: Selectivity index, ratio of IC50 for HLF to IC50 for human MCF7 cells
[11] = system: HeLa; assay: Cytotoxicity against human HeLa cells assessed as cell mortality at 5 uM after 5 mins by Hoechst 33342/propidium iodide staining-based assay; type: functional
Procedure, shortened: (§4)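 HeLa cells treated with 5 μM peptide were co-stained with Hoechst 33342 (stains all nuclei) and propidium iodide (stains only membrane-compromised cells). Fluorescence imaging was done at time points up to 30 min.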

[12] = system: A549; assay: Cytotoxicity against human A549 cells assessed as cell viability after 24 hrs by MTT assay; type: functional, cell-based; conditions: A549, 24 h; procedure, shortened: as §2
[13] = system: HeLa; assay: Cytotoxicity against human HeLa cells assessed as lethality at 5 uM after 30 mins in presence of caspase-3 inhibitor Ac-DEVD-CHO by MTT assay; type: functional
Procedure, shortened: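 HeLa cells were seeded at 1 × 10^4 cells/well and grown 24 h. They were pretreated 30 min with 50 μM Ac-DEVD-CHO, then incubated with or without 5 μM peptide for 30 min. Survival was measured by MTT: 4 h with MTT, DMSO solubilisation, absorbance at 490 nm.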

[14] = system: HeLa; assay: Induction of apoptosis in human HeLa cells assessed as late apoptotic cells at 5 uM after 15 mins by annexin V/FITC staining-based flow cytometric method relative to control; type: functional
Procedure, shortened: (§5)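 Cells were grown 24 h in 6-well plates, then exposed to 5 μM peptide for 15 min. They were collected, washed twice with PBS, and stained with annexin V-FITC plus PI for 20 min at room temperature in the dark before flow cytometry.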

[15] = system: MCF7; assay: Induction of reactive oxygen species generation in human MCF7 cells at 5 uM after 30 mins by DCFH-DA staining-based fluorescence assay; type: functional, cell-based; procedure, shortened: as §1
[16] = system: HeLa; assay: Selectivity index, ratio of IC50 for human 293T cells to IC50 for human HeLa cells; type: functional
[17] = system: HeLa; assay: Cytotoxicity against human HeLa cells assessed as lethality at 5 uM at 0 degC after 30 mins by MTT assay; type: functional, cell-based
Procedure, shortened: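 HeLa cells were incubated with peptide over a range of concentrations at 0 or 37 °C for 30 min. Lethality was then measured by MTT, with A490 read after DMSO solubilization.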

[18] = Cytotoxicity against human 293T cells assessed as cell viability after 24 hrs by MTT assay; type: cell-based, HEK-293T; conditions: Homo sapiens, HEK-293T; procedure, shortened: as §2
[19] = system: A549; assay: Selectivity index, ratio of IC50 for human 293T cells to IC50 for human A549 cells; type: functional
[20] = system: HeLa; assay: Induction of shrinkage of human HeLa cells at 5 uM after 30 mins by microscopic method; type: functional, cell-based
Procedure, shortened: (§6)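 HeLa cells were co-incubated with 5 μM peptide for 30 min. Morphology was then examined under the microscope.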

[21] = system: HeLa; assay: Induction of appearance of rounded human HeLa cells at 5 uM after 30 mins by microscopic method; type: functional, cell-based; procedure, shortened: as §6
[22] = system: MCF7; assay: Selectivity index, ratio of IC50 for HUVEC to IC50 for human MCF7 cells
[23] = system: HeLa; assay: Induction of apoptosis in human HeLa cells assessed as caspase-3 activation at 5 uM after 1 to 4 hrs by caspase-glo assay; type: functional, cell-based; procedure, shortened: as §3
[24] = system: MCF7; assay: Cytotoxicity against human MCF7 cells assessed as cell viability after 24 hrs by MTT assay; type: functional, cell-based; conditions: MCF7, 24 h; procedure, shortened: as §2
[25] = system: HeLa; assay: Induction of apoptosis in human HeLa cells assessed as early apoptotic cells at 5 uM after 15 mins by annexin V/FITC staining-based flow cytometric method (reference value: 0.1%); type: functional; procedure, shortened: as §5
[26] = system: HeLa; assay: Induction of apoptosis in human HeLa cells assessed as necrotic cells at 5 uM after 15 mins by annexin V/FITC staining-based flow cytometric method relative to control; type: functional; procedure, shortened: as §5
[27] = system: HeLa; assay: Induction of apoptosis in human HeLa cells assessed as viable cells at 5 uM after 15 mins by annexin V/FITC staining-based flow cytometric method (reference value: 99.8%); type: functional; conditions: 0.25 h, read-out: Activity; procedure, shortened: as §5
[28] = system: HeLa; assay: Induction of apoptosis in human HeLa cells assessed as caspase-3 cleavage at 5 uM after 5 mins by Western blot method; type: functional, cell-based
Procedure, shortened: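 HeLa cells (8 × 10^5 per 100 mm dish, grown 24 h) were exposed to 5 μM peptide for 5, 10 or 15 min. Lysates (with 1 mM PMSF) were run on 15% SDS-PAGE and blotted to PVDF. Blots were probed overnight at 4 °C with rabbit monoclonal anti-cleaved caspase-3, then HRP goat anti-rabbit, and detected by ECL with actin as loading control.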

[29] = system: HeLa; assay: Selectivity index, ratio of IC50 for HUVEC to IC50 for human HeLa cells
[30] = system: HeLa; assay: Cytotoxicity against human HeLa cells assessed as cell mortality at 5 uM after 30 mins by Hoechst 33342/propidium iodide staining-based assay; type: functional; procedure, shortened: as §4
[31] = system: HeLa; assay: Cytotoxicity against human HeLa cells assessed as cell viability after 24 hrs by MTT assay; type: functional, cell-based; procedure, shortened: as §2
[32] = system: HeLa; assay: Selectivity index, ratio of IC50 for HLF to IC50 for human HeLa cells
[33] = Drug uptake in cytoplasm of human HeLa cells at 5 uM after 2 to 30 mins using iridium dye labeled compound by confocal microscopic method; type: ADME, cell-based
Procedure, shortened: (§7)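 Peptides were labelled at the N-terminal His with [Ir(ppy)2(H2O)2]OTf: 200 μM each, mixed 1:1 in PBS, 2 h at 37 °C in the dark. HeLa cells (1 × 10^5 per dish, grown 24 h) were exposed to 5 μM labelled peptide. Live-cell confocal images were taken at 0, 5 and 15 min (excitation 403 nm, emission 500–560 nm).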

[34] = system: HeLa; assay: Cytotoxicity against human HeLa cells assessed as cell mortality at 5 uM after 6 hrs by MTT assay; type: functional, cell-based
[35] = Hemolytic activity in mouse RBC after 1 hr; type: ADME, cell-based, Erythrocyte; conditions: red blood cells
Procedure, shortened: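 Heparinized fresh mouse blood: RBCs were washed three times in 0.9% saline and diluted to 4.0 × 10^8 cells/mL. Peptides at various concentrations were incubated with the RBCs 1 h at 37 °C. After centrifugation at 1000 rpm for 10 min, supernatant absorbance was read at 540 nm, with 1% Triton X-100 set as 100% hemolysis.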

[36] = system: A549; assay: Selectivity index, ratio of IC50 for HUVEC to IC50 for human A549 cells
[37] = system: HeLa; assay: Induction of morphological changes in human HeLa cells at 5 uM after 30 mins by microscopic method; type: functional, cell-based; procedure, shortened: as §6
[38] = system: HUVEC; assay: Cytotoxicity against HUVEC assessed as cell viability after 24 hrs by MTT assay; type: cell-based, Homo sapiens; conditions: Homo sapiens, HUVEC; procedure, shortened: as §2
[39] = system: HeLa; assay: Induction of reactive oxygen species generation in human HeLa cells at 5 uM after 30 mins by DCFH-DA staining-based fluorescence assay; type: functional, cell-based; procedure, shortened: as §1
[40] = system: HeLa; assay: Cytotoxicity against human HeLa cells assessed as cell mortality at 5 uM after 5 mins by MTT assay; type: functional, cell-based
[41] = Drug uptake in plasma membrane of human HeLa cells at 5 uM after 2 to 30 mins using iridium dye labeled compound by confocal microscopic method; type: ADME, cell-based; procedure, shortened: as §7
[42] = system: HeLa; assay: Induction of morphological changes in human HeLa cells assessed as membrane fragmentation at 5 uM after 30 mins by microscopic method; type: functional, cell-based; procedure, shortened: as §6
[43] = system: HeLa; assay: Induction of morphological changes in human HeLa cells assessed as membrane leakage at 5 uM after 30 mins by microscopic method; type: functional, cell-based; procedure, shortened: as §6
[44] = system: HeLa; assay: Induction of apoptosis in human HeLa cells assessed as caspase-3 activation at 5 uM measured up to 4 hrs by caspase-glo assay; type: functional, cell-based; procedure, shortened: as §3

CC(C)C[C@H](NC(=O)[C@H](CCCNC(=N)N)NC(=O)[C@H](CC(C)C)NC(=O)[C@H](CC(C)C)NC(=O)[C@H](CCCNC(=N)N)NC(=O)[C@H](CCCNC(=N)N)NC(=O)[C@H](CC(C)C)NC(=O)[C@H](CCCNC(=N)N)NC(=O)[C@H](CC(C)C)NC(=O)[C@H](CC(C)C)NC(=O)[C@H](CCCNC(=N)N)NC(=O)[C@H](CC(C)C)NC(=O)[C@H](CC(C)C)NC(=O)[C@H](CCCNC(=N)N)NC(=O)CNC(=O)CNC(=O)[C@@H](N)Cc1cnc[nH]1)C(N)=O
Ratio IC50 [1]: 4
Activity [2]: Non-toxic
Ratio IC50 [3]: 4
Activity [4]: Active
Activity [5]: 56%
IC50 [6]: 21.4 µM
Activity [7]: Active
Activity [8]: Non-toxic
Activity [9]: Non-toxic
Ratio IC50 [10]: 4
Activity [11]: inactive
IC50 [12]: 4.8 µM
Activity [13]: 20%
Activity [14]: 7.7%
Activity [15]: Active
Ratio IC50 [16]: 4
Activity [17]: inactive
IC50 [18]: 41.6 µM
Ratio IC50 [19]: 4
Activity [20]: Active
Activity [21]: Active
Ratio IC50 [22]: 4
Activity [23]: inactive
IC50 [24]: 4.5 µM
Activity [25]: 45.9%
Activity [26]: 0.1%
viability at 5 µM [27]: 46.3%
Activity [28]: Active
Ratio IC50 [29]: 4
Activity [30]: Active
IC50 [31]: 4.2 µM
Ratio IC50 [32]: 4
Drug uptake [33]: Active
Activity [34]: Active
HC50 at 1 h [35]: > 200000 nM
Ratio IC50 [36]: 4
Activity [37]: inactive
IC50 [38]: 19 µM
Activity [39]: Active
Activity [40]: inactive

H-HGGRLLRLLRRLLRLLR-NH2
Drug uptake [41]: Active
IC50 [6]: 6.3 µM
Activity [11]: Active
IC50 [12]: 4.3 µM
Activity [17]: Active
IC50 [18]: 9.6 µM
Activity [42]: Active
IC50 [24]: 2.5 µM
IC50 [31]: 3.7 µM
Activity [43]: Active
HC50 at 1 h [35]: 2900 nM
IC50 [38]: 8.4 µM
Activity [40]: Active
Activity [44]: inactive
